Source: ChEMBL document CHEMBL4393654, “Discovery and Early Clinical Development of an Inhibitor of 5-Lipoxygenase Activating Protein (AZD5718) for Treatment of Coronary Artery Disease” (J Med Chem, 2019)
pIC50: −log10 of the molar value. ≈ marks a conversion by molar mass, not a printed value.

What was measured:
[1] = Intrinsic clearance in rat hepatocytes assessed per million cells at 1 uM measured after 2 to 60 mins by LC-MS/MS analysis; assay type: ADME, cell-based, Hepatocyte; settings: read-out: CLH
Procedure, shortened: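 Rat hepatocyte incubation of the compound; intrinsic clearance measured after incubation.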

[2] = Intrinsic clearance in human hepatocytes assessed per million cells at 1 uM measured after 2 to 60 mins by LC-MS/MS analysis; assay type: ADME, cell-based, Hepatocyte; settings: read-out: CLH
Cytochrome P450 2C9 = Cytochrome P450 2C9 (Homo sapiens, UniProt P11712); assay: Inhibition of recombinant human CYP2C9 expressed in Escherichia coli using 7MFC as substrate by fluorescence assay; assay type: ADME
Cytochrome P450 2C9, sequence (P11712 whole entry): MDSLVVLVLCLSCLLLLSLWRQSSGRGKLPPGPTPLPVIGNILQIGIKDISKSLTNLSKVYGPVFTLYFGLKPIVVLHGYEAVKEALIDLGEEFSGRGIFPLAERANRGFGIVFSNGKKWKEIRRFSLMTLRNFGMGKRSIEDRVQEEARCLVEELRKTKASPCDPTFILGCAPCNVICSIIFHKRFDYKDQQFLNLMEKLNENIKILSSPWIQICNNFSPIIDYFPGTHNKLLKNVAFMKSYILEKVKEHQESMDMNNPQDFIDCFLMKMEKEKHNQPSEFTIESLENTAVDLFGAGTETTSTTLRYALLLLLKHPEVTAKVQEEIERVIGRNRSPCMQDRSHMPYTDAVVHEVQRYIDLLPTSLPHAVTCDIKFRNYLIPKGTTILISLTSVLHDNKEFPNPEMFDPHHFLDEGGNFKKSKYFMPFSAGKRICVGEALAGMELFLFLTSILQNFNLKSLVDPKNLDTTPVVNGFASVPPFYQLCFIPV

[3] = Passive apparent permeability across apical to basolateral side in human Caco2 cells at pH 6.5; assay type: ADME, cell-based; settings: Caco-2, pH 6.5
Procedure, shortened: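 Passive permeability across Caco-2 monolayers, measured in the A to B direction at pH 6.5.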

[4] = Mutagenicity in Salmonella typhimurium TA100 in absence of rat S9 fraction by Ames test; assay type: toxicity; settings: salmonella enterica subsp. enterica serovar typhimurium
Procedure, shortened: (§1)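 Ames bacterial mutagenicity test in S. typhimurium TA98 and TA100. Run with and without metabolic activation by rat S9 fraction.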

[5] = Mutagenicity in Salmonella typhimurium TA100 in presence of rat S9 fraction by Ames test; assay type: toxicity, subcellular; settings: salmonella enterica subsp. enterica serovar typhimurium; procedure, shortened: as §1
[6] = molecular target: T1, A-type potassium channel modulatory protein KCNIP2 (Homo sapiens, UniProt Q9NS61); assay: Inhibition of human KChip2.2 by Ion-work electrophysiology assay
T1 sequence (Q9NS61 whole entry): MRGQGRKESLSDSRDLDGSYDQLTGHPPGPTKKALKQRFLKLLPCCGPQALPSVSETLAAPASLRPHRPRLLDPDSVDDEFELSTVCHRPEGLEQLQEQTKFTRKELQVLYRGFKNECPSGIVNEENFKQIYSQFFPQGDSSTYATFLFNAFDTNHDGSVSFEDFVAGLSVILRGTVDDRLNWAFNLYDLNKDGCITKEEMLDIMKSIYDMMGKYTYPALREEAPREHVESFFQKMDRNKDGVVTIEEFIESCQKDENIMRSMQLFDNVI

[7] = Protein binding in human plasma assessed as unbound fraction by equilibrium dialysis method; assay type: ADME, cell-free
Cytochrome P450 2D6 = Cytochrome P450 2D6 (Homo sapiens, UniProt P10635); assay: Inhibition of recombinant human CYP2D6 expressed in Escherichia coli using MAMC as substrate by fluorescence assay; assay type: ADME
Cytochrome P450 2D6, sequence (P10635 whole entry): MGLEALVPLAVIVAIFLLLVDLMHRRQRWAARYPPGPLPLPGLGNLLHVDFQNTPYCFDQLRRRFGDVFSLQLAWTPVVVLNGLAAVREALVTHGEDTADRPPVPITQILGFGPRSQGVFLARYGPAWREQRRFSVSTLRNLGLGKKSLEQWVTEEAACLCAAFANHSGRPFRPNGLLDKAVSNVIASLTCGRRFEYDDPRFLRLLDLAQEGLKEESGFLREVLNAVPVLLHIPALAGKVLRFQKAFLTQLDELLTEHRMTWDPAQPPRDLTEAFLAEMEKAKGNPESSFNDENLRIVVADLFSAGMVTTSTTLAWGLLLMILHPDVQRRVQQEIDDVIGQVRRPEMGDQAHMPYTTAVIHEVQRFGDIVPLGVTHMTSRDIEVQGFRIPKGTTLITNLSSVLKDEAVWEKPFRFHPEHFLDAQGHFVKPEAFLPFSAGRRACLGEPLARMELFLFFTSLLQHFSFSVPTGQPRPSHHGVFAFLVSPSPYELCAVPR

[8] = Aqueous solubility of the compound in pH 7.4 phosphate buffer measured after 24 hrs by LC-MS/MS-based shake flask method; assay type: physicochemical
[9] = molecular target: T2, Potassium voltage-gated channel subfamily KQT member 1 (Homo sapiens, UniProt P51787); assay: Inhibition of human Kv7.1 by Ion-work electrophysiology assay
T2 sequence (P51787 whole entry): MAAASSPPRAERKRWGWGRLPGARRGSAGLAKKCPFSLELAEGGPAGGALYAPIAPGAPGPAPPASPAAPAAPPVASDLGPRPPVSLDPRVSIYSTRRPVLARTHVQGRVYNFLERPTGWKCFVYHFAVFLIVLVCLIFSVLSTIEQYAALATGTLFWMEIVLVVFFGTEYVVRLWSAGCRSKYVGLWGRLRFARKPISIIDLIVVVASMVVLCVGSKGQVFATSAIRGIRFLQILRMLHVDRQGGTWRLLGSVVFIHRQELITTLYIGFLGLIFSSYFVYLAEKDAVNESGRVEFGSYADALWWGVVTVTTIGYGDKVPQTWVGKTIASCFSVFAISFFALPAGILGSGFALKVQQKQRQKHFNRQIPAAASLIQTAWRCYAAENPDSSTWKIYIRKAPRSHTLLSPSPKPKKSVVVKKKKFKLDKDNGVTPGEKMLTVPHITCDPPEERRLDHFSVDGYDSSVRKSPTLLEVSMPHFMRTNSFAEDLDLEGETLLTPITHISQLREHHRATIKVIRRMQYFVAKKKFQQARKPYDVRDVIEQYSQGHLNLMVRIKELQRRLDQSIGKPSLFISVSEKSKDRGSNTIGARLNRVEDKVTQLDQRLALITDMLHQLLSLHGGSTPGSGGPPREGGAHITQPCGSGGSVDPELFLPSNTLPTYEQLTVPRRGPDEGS

[10] = molecular target: T3, Aryl hydrocarbon receptor (Homo sapiens, UniProt P35869); assay: Agonist activity at AhR in human HepG2 cells assessed as induction of CYP1A1 activity at 0.001 to 30 uM measured after 24 hrs by immunocytochemistry analysis; assay type: ADME, cell-based; settings: hepg2, 24 h
T3 sequence (P35869 whole entry): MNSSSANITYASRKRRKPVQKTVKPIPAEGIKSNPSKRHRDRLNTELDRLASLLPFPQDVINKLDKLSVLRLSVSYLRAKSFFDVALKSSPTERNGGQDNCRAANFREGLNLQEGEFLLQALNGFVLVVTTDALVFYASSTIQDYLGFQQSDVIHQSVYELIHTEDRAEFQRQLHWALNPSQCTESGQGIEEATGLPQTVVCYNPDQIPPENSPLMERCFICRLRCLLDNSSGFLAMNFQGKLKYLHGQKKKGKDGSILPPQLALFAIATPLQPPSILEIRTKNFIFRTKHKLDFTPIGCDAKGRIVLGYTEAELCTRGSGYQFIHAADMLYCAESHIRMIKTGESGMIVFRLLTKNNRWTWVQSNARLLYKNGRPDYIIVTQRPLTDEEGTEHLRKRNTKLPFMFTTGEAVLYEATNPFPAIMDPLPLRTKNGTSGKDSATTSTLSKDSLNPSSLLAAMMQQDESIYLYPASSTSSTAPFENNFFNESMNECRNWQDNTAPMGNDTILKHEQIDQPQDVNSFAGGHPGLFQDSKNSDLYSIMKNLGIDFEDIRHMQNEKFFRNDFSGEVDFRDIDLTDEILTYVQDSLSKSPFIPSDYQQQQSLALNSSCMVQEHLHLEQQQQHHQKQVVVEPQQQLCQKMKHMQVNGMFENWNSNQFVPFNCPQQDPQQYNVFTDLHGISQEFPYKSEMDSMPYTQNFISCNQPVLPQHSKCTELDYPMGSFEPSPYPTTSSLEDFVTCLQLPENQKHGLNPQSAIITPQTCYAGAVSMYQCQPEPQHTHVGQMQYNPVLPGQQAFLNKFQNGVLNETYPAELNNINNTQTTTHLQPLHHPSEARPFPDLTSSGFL

| hepatocyte CLint at 1 µM [1] [µL/min/1e6 cells] | hepatocyte CLint at 1 µM [2] [µL/min/1e6 cells] | pIC50 (Cytochrome P450 2C9) | Papp A→B [3] [×10⁻⁶ cm/s] | pIC50 [6] | fraction unbound [7] | pIC50 (Cytochrome P450 2D6) | solubility thermodynamic at 24 h [8] [µM] | pIC50 [9] | Activity [10] | SMILES | Activity [4] | Activity [5] |
| --- | --- | --- | --- | --- | --- | --- | --- | --- | --- | --- | --- | --- |
| 19.5 | 6 | < 4.70 | 14.7 | < 4.48 | 0.006 | < 4.70 | 208 (≈ 105 µg/mL) | < 4.48 | Not Active | Cc1cc(-c2ccc(C(=O)[C@@H]3CCCC[C@H]3C(=O)Nc3cnn(C)c3C(=O)NOC(C)(C)C)cc2)[nH]n1 | Non-Toxic | Non-Toxic |
| 13.8 | 4.2 | < 4.70 | 3.7 | < 4.48 | 0.053 | < 4.70 | 104 (≈ 46.4 µg/mL) | < 4.48 | Not Active | Cc1cc(-c2ccc(C(=O)[C@@H]3CCCC[C@H]3C(=O)Nc3cnn4c3C(=O)NCC4)cc2)[nH]n1 | Non-Toxic | Non-Toxic |
| 9.7 | 4.9 | < 4.70 | 9 | < 4.48 | 0.031 | < 4.70 | 79.7 (≈ 37.5 µg/mL) | < 4.48 | Not Active | Cc1cc(-c2ccc(C(=O)[C@@H]3CCCC[C@H]3C(=O)Nc3cnn(C)c3S(N)(=O)=O)cc2)[nH]n1 | Non-Toxic | Non-Toxic |
